FXIa inh 1536: inhibitors of human coagulation factor XIa | P03951 | purified FXIa, Boc-Glu-Ala-Arg-AMC fluorogenic substrate | inhibition, % at 5 µM | hit rate 0.14% among 220,000 | AID 798;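 active means inhibition of at least 40%; inactive means inhibition below 40%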;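 further: fluorescence of freed AMC excited at 355 nm; 0% = enzyme without compound and 100% = no enzyme blank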
Thrombin inh: thrombin (human) inhibition; P00734; alpha-thrombin, Boc-VPR-AMC fluorogenic substrate cleavage; inhibition, % at 5 µM; hit rate 0.26% among 220,000;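 active means inhibition at or above 40%; inactive means inhibition below 40%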;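 further: 0% = enzyme with no compound and 100% = wells without enzyme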
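System – human alpha-thrombin · Medium – pH 7.5 Tris (50 mM) with NaCl 150 mM, Tween 20 0.05% · Compound – single-point dosing at 5 µM, 0.2% DMSO · Incubation – enzyme reaction carried out at room temperature · Technique – fluorescence of released AMC, ex 355 nm, em 460 nm · Read-out basis – % inhibition of thrombin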
hK5 inh: inhibitors of human kallikrein 5 | recombinant hK5, fluorogenic AMC substrate cleavage | hit rate 0.59% among 210,000 | inhibition, % at 5 µM;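 active means inhibition of 40% or more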;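 further: 0% = enzyme controls without compound and 100% = no-enzyme blanks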
Target sequence (Q9Y337 67-293 limits assumed): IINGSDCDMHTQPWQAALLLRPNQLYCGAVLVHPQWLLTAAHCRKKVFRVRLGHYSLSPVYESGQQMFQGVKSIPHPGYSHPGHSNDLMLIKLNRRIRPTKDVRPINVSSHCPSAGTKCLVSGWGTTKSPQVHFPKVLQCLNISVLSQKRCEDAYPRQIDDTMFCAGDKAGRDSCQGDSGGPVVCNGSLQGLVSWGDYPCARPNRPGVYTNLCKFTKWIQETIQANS
m-calpain inh: calpain II (pig) inhibition; purified calpain II, fluorogenic peptide substrate, 30 min; inhibition, % at 16 µM; hit rate 0.37% among 220,000;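 active means inhibition above about 50%, limit read from the data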
FXIIa inh: factor XIIa (human) inhibition | inhibition, % at 5 µM | purified FXIIa, Boc-QGR-AMC fluorogenic substrate, 2 h | AID 800 | hit rate 0.3% among 220,000; in the data active means inhibition above about 40%;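 further: 0% = enzyme with no compound and 100% = blank without enzyme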
* = called active by the depositor. Compounds with a hit are over-represented: about 1.4% of the library has one in this group of screens.

SMILES	FXIa inh 1536	Thrombin inh	hK5 inh	m-calpain inh	FXIIa inh
O=C(CCCN1C(=O)CCC1=O)Nc1ccc(Br)cc1F	-1	10	61*	6	16
CCOC(=O)C(=CNc1ccc(C)cc1C)C(=O)OCC	3	-5	-10	30	-8
Cn1c(COc2ccc3ccccc3c2)nnc1SCC(=O)OC1CCCCC1	11	7	-5	15	17
O=C(Nc1cc(Cl)cc(Cl)c1)c1cnn2cccnc12	12	24	69*	-2	18
CCOc1ccc(C(=O)c2cc([N+](=O)[O-])ccc2N2CCOCC2)cc1	8	2	-9	3	15
Cc1cc(C)cc(C(=O)NCC(=O)OCc2c(C)noc2C)c1	-4	-7	-29	0	4
CC(C)CN=c1cc(-c2ccccc2)oc2ccc(Cl)cc12	2	16	-1	-4	20
Cc1ccc(NC(=O)CN(C)CC(=O)Nc2ccccc2-c2ccccc2)cc1	1	-2	22	11	8
COc1ccccc1NC(=S)N(Cc1ccco1)Cc1cc2cc(C)ccc2[nH]c1=O	14	48*	38	22	16
C#CCOCCOCCOCCNc1nc(N2CCN(C(=O)Cn3cc(CC(C)O)nn3)CC2)nc(N2CCN(C(=O)[C@H](C)n3cc(CCCN=C(N)N)nn3)CC2)n1 (some centres not stated)	3	40*	-7	19	9
COc1cc(CCC(=O)Nc2cccc(C(F)(F)F)c2)cc(OC)c1OC	4	41*	10	19	2
Cc1cc(C(=O)CSc2nncs2)c(C)n1-c1c(C)n(C)n(-c2ccccc2)c1=O	7	-4	-16	3	13
Cc1ccc(OCc2nnc(SCC(=O)O)n2N)cc1	30	3	-23	23	45*
CC12CCC(c3c(C(=O)N4CCOCC4)nn(-c4ccccc4)c31)C2(C)C (configuration not stated)	31	2	41*	16	40*
O=C(NC1CCCCCCC1)C1c2ccccc2C(=O)N1Cc1cccs1 (configuration not stated)	0	1	-2	13	9
Cc1cc(N2C(=O)CC(Cc3ccccc3)C2=O)no1 (configuration not stated)	4	-5	-21	-40	-4
COc1ccc(C2=Nn3c(nnc3C3CCCCC3)SC2)cc1OC	-20	-1	6	-11	9
O=C(O)/C=C/C(=O)N1CCN(C(c2ccccc2)c2ccccc2)CC1	4	6	-11	-16	3
O=C(CCNC(=O)c1ccc(Br)o1)NC1CCCC1	-2	-4	1	-12	9
CCCCC(=O)Nc1ncc2c(n1)CC(C)(C)CC2=O	-7	0	-3	-2	-5
c1ccc(-c2cc(-c3ccc(N4CCOCC4)cc3)nc3ccccc23)cc1	3	-12	-28	-47	0
C=CCNC(=S)N/N=C/c1ccc(C(C)(C)C)cc1	10	0	5	64*	15
O=C(NC(Cc1ccccc1)C(=O)O)OCc1ccccc1 (configuration not stated)	-1	-7	-3	26	4
O=C(CN1C(=O)NC2(CCCC2)C1=O)N1CCN(S(=O)(=O)c2ccc(Cl)cc2)CC1	-4	-7	-12	-10	3
COc1ccccc1C1C=C(c2ccc(Cl)cc2)Nc2nc(N3C(=O)CCC3=O)nn21 (configuration not stated)	3	50*	-34	-286	13
SMILES	FXIa inh 1536	Thrombin inh	hK5 inh	m-calpain inh	FXIIa inh
CC(=O)Nc1cccc(C(=O)OCc2ccccc2)c1	29	11	82*	5	16
O=C(COC(=O)CNS(=O)(=O)c1ccc(F)c(F)c1F)Nc1ccc(OC(F)F)cc1	23	-6	-13	7	20
O=C(Nc1ccc(Cl)c(Cl)c1)C1CC(=O)N(c2ccc(Br)cc2)C1 (configuration not stated)	14	49*	29	24	19
Cc1cccc(N(C(=O)Cn2nnc3ccccc32)C(C(=O)NC(C)(C)C)c2ccsc2)c1 (configuration not stated)	2	0	-4	-4	9
Cc1cc(N2CCN(c3ccccc3)CC2)nc(-c2ccccc2)n1	3	83*	65*	14	23
COc1cc(NS(=O)(=O)c2ccc(NC(=S)NC(=O)c3sc4ccccc4c3Cl)cc2)ncn1	-3	-9	-21	57*	1
Cc1ccc(CSc2ncnc3c2cnn3-c2ccc(C)cc2)cc1	22	21	45*	14	41*
CC(=O)N1CCN(S(=O)(=O)c2ccc(Cl)cc2F)CC1	9	-5	-4	-27	8
CC(=O)NS(=O)(=O)c1ccc(NC(=S)NC(=O)c2ccco2)cc1	18	1	4	15	43*

Screening data (PubChem BioAssay)
